{
  "source": "ChEMBL document CHEMBL4765301",
  "about": "“Discovery of novel TNNI3K inhibitor suppresses pyroptosis and apoptosis in murine myocardial infarction injury” (Eur J Med Chem, 2020)",
  "key": {"Mus musculus [1]": {"tested_on": "Mus musculus", "assay": "Cardioprotective activity in C57BL/6 mouse model of myocardial infarction assessed as reduction in infarct area at 25 mg/kg, ip administered for 28 days and measured on day 28 by TTC staining based fluorescence microscopy", "format": "functional, organism-based", "conditions": "time 28.0 day", "how_it_was_run": "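Male C57BL/6 mice (5-6 weeks); MI by permanent LAD ligation under ip ketamine (100mg/kg)/xylazine (10mg/kg) with ventilation; sham group operated without LAD occlusion. Post-MI mice randomised to sham, normal saline or inhibitor groups (n=4); 25 mg/kg given ip every two days. Hearts assessed after 28 days: TTC staining (infarct yellow-white, viable red), Masson's trichrome (blue collagen) and H&E.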"}, "H9c2 [2]": {"tested_on": "H9c2", "assay": "Inhibition of OGD-induced apoptosis in rat H9c2 cells assessed as reduction in caspase1 level at 0.5 to 1 uM by Western blot analysis", "format": "functional, cell-based", "conditions": "dose 0.5-1 µM", "how_it_was_run": "(§1)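 H9c2 cells under OGD were treated with saline or 0.5 or 1.0 µM inhibitor. Cells were trypsinised, washed in cold PBS, lysed in RIPA with sonication and centrifuged 30 min. Total protein was quantified and separated by SDS-PAGE, then transferred to PVDF. Blots were probed with primary and secondary antibodies and detected by ECL.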"}, "H9c2 [3]": {"tested_on": "H9c2", "assay": "Inhibition of OGD-induced apoptosis in rat H9c2 cells assessed as early apoptotic cells at 0.5 uM incubated for 24 hrs by annexinV-FITC and PI staining based flow cytometry analysis (reference value: 3.53 %)", "format": "functional"}, "H9c2 [4]": {"tested_on": "H9c2", "assay": "Inhibition of OGD-induced apoptosis in rat H9c2 cells assessed as late apoptotic cells at 1 uM incubated for 24 hrs by annexinV-FITC and PI staining based flow cytometry analysis (reference value: 9 %)", "format": "functional"}, "H9c2 [5]": {"tested_on": "H9c2", "assay": "Inhibition of OGD-induced apoptosis in rat H9c2 cells assessed as reduction in NLRP3 level at 0.5 to 1 uM by Western blot analysis", "format": "functional, cell-based", "conditions": "dose 0.5-1 µM", "how_it_was_run": "as §1"}, "Mus musculus [6]": {"tested_on": "Mus musculus", "assay": "In vivo inhibition of TNNI3K in C57BL/6 mouse at 25 mg/kg, ip administered for 28 days and measured on day 28 by immunohistochemical staining based fluorescence microscopy", "format": "functional, organism-based", "conditions": "time 28.0 day", "how_it_was_run": "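Male C57BL/6 mice (5-6 weeks) with LAD-ligation MI; sham, saline or 25 mg/kg ip every two days, n=4, 28 days. Heart sections given EDTA (pH 8.0) or citrate (pH 6.0) microwave antigen retrieval, then primary antibody 30-40 min at 37°C. Detection by HRP polymer secondary with DAB (IHC) or fluorescent secondary (IF). Positive cells were quantified.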"}, "[7]": {"molecular_target": "T1, Serine/threonine-protein kinase TNNI3K (Homo sapiens, UniProt Q59H18)", "T1 sequence (Q59H18 whole entry)": "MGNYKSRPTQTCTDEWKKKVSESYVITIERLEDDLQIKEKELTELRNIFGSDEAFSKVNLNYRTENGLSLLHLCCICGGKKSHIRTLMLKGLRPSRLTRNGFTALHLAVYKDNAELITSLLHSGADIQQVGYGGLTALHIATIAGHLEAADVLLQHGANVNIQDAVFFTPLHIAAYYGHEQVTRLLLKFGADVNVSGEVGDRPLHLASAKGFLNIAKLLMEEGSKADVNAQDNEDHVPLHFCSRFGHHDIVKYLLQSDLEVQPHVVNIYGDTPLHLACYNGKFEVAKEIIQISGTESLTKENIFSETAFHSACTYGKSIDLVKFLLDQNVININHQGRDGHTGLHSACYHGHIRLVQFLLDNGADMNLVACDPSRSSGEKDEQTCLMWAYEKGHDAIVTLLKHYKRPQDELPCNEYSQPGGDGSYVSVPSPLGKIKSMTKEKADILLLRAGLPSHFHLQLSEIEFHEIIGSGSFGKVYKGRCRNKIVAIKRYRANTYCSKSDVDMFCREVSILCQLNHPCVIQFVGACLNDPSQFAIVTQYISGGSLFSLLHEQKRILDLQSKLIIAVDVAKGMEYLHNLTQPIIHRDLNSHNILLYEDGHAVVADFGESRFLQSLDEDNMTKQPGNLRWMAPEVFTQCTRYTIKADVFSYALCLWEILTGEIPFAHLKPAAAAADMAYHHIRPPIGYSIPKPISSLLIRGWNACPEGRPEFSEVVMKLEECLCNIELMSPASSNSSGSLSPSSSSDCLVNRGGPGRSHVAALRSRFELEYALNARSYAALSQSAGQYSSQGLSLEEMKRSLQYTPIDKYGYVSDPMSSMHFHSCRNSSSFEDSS", "assay": "Inhibition of TNNI3K (unknown origin) using biotinylated CTnI as substrate by HTRF analysis", "how_it_was_run": "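TNNI3K was assayed by HTRF using a GST-tagged TNNI3K kinase domain and a biotinylated cardiac troponin I substrate peptide, followed by the two HTRF detection reagents. Compounds were screened at 1.0 µM, then IC50s were determined.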"}, "[8]": {"assay": "Toxicity in C57BL/6 mouse assessed as effect on morphology of main organs at 25 mg/kg, ip administered for 28 days and observed on day 28 by H and E staining based fluorescence microscopy", "format": "organism-based", "conditions": "in vivo, 672 h, time 28 day", "how_it_was_run": "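Main organs of MI-model C57BL/6 mice, given 25 mg/kg ip every two days or sham-operated, examined by H&E staining of tissue sections for morphology.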"}, "H9c2 [9]": {"tested_on": "H9c2", "assay": "Inhibition of OGD-induced apoptosis in rat H9c2 cells assessed as reduction in IL-1beta level at 0.5 to 1 uM by Western blot analysis", "format": "functional, cell-based", "conditions": "dose 0.5-1 µM", "how_it_was_run": "as §1"}, "H9c2 [10]": {"tested_on": "H9c2", "assay": "Inhibition of OGD-induced apoptosis in rat H9c2 cells assessed as reduction in GSDMD level at 0.5 to 1 uM by Western blot analysis", "format": "functional, cell-based", "conditions": "dose 0.5-1 µM", "how_it_was_run": "as §1"}, "H9c2 [11]": {"tested_on": "H9c2", "assay": "Inhibition of OGD-induced apoptosis in rat H9c2 cells assessed as reduction in proIL-1beta level at 0.5 to 1 uM by Western blot analysis", "format": "functional, cell-based", "conditions": "dose 0.5-1 µM", "how_it_was_run": "as §1"}, "H9c2 [12]": {"tested_on": "H9c2", "assay": "Inhibition of OGD-induced apoptosis in rat H9c2 cells assessed as reduction in ASC level at 0.5 to 1 uM by Western blot analysis", "format": "functional, cell-based", "conditions": "dose 0.5-1 µM", "how_it_was_run": "as §1"}, "Mus musculus [13]": {"tested_on": "Mus musculus", "assay": "Cardioprotective activity in C57BL/6 mouse model of myocardial infarction assessed as reduction in ventricular dilatation at 25 mg/kg, ip administered for 28 days and measured on day 28 by H and E staining based fluorescence microscopy", "format": "functional, organism-based", "conditions": "time 28.0 day", "how_it_was_run": "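MI made in male C57BL/6 mice (5-6 weeks) by permanent LAD ligation under ip ketamine (100mg/kg)/xylazine (10mg/kg), ventilated. Groups: sham, saline (NS), inhibitor 25 mg/kg ip every two days, n=4. Hearts examined after 28 days; TTC, Masson's trichrome and H&E staining of sections for infarct, collagen/scar, LV inflammatory cells and dilatation.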"}, "H9c2 [14]": {"tested_on": "H9c2", "assay": "Inhibition of OGD-induced apoptosis in rat H9c2 cells incubated for 24 hrs by annexinV-FITC and PI staining based flow cytometry analysis", "format": "functional, cell-based", "conditions": "dose 0.5-1 µM"}, "[15]": {"molecular_target": "Mitogen-activated protein kinase 1 and 3 (ERK2 and ERK1) (Rattus norvegicus) (UniProt P63086+P21708)", "sequence (P21708 whole entry, looked up)": "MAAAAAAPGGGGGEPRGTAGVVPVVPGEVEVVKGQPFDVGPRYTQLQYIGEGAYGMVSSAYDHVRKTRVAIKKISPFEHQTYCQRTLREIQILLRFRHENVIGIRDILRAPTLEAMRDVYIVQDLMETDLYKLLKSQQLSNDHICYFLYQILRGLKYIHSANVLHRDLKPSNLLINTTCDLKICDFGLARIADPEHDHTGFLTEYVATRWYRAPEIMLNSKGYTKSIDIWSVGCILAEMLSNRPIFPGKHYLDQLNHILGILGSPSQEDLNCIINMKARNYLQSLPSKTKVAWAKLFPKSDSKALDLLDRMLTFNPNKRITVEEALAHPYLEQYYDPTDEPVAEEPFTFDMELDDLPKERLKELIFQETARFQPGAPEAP", "sequence (P63086 whole entry, looked up)": "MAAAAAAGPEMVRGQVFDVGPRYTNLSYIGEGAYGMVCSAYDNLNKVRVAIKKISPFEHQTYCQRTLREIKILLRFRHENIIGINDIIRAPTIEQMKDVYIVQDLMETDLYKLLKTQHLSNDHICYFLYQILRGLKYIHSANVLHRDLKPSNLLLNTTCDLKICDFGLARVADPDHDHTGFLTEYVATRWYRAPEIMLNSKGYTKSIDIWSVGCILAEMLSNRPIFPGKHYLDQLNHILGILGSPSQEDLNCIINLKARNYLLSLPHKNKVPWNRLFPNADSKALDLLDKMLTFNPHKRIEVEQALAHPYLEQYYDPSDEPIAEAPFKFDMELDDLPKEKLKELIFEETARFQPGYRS", "assay": "Inhibition of ERK1/2 phosphorylation in rat H9c2 cells at 0.5 to 1 uM by Western blot analysis", "format": "cell-based", "conditions": "dose 0.5-1 µM", "how_it_was_run": "as §1"}, "H9c2 [16]": {"tested_on": "H9c2", "assay": "Inhibition of OGD-induced apoptosis in rat H9c2 cells assessed as viable cells at 0.5 uM incubated for 24 hrs by annexinV-FITC and PI staining based flow cytometry analysis (reference value: 85 %)", "format": "functional"}},
  "note": "The source made the active and inactive calls. No cut-off for these calls is given here.",
  "data": [
    {"smiles": "CN(C)CCCN1CCc2c(sc3ncnc(Nc4ccc(N(C)C)c(NC(=O)c5ccco5)c4)c23)C1", "values": [
      {"measurement": "Activity", "setting": "Mus musculus [1]", "value": "Active"},
      {"measurement": "inhibition", "setting": "H9c2 [2]", "value": "inactive"},
      {"measurement": "inhibition at 0.5 µM", "setting": "H9c2 [3]", "value": 3.59, "unit": "%"},
      {"measurement": "inhibition at 1 µM", "setting": "H9c2 [4]", "value": 5.02, "unit": "%"},
      {"measurement": "inhibition", "setting": "H9c2 [5]", "value": "Active"},
      {"measurement": "inhibition", "setting": "Mus musculus [6]", "value": "Active"},
      {"measurement": "IC50", "setting": "[7]", "value": 240, "unit": "nM"},
      {"measurement": "Activity", "setting": "[8]", "value": "Non-Toxic"},
      {"measurement": "inhibition", "setting": "H9c2 [9]", "value": "Active"},
      {"measurement": "inhibition", "setting": "H9c2 [10]", "value": "inactive"},
      {"measurement": "inhibition", "setting": "H9c2 [11]", "value": "inactive"},
      {"measurement": "inhibition", "setting": "H9c2 [12]", "value": "Active"},
      {"measurement": "Activity", "setting": "Mus musculus [13]", "value": "Active"},
      {"measurement": "inhibition", "setting": "H9c2 [14]", "value": "Dose-dependent effect"},
      {"measurement": "inhibition", "setting": "[15]", "value": "inactive"},
      {"measurement": "inhibition at 0.5 µM", "setting": "H9c2 [16]", "value": 87, "unit": "%"}
    ]}
  ]
}
